First the molecules themselves.
B1: tRNA (parent)
chain: CUCUCGGUAGCCAAGUUGGUUUAAGGCGCAAGACUUUAAUUUAUCACUACGAAAUCUUGAGAUCGGGCGUUCGACUCGCCCCCGGGAGAUUUUUUCCUCGAGCAA

Variants at the floor of the assay were thinned out.

This series covers variants of B1. Kind of series: nonsense suppression (GFP-seq) (ratio to wild type); higher = more function; SUP4oc tRNA, yeast GFP reporter sort-seq. In a few lines:
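Raffinose/galactose medium with 80 mg/L adenine was used to grow yeast carrying genome-integrated tRNA variants (~3% random-mutation library), RFP, and a galactose-driven GFP ochre reporter. Cells went into GFP/RFP bins, which were Illumina-sequenced, and variants with ≥100 reads and ≥30 cells were scored. Nonsense suppression (GFPSEQ) is the per-bin median GFP/RFP weighted by estimated cell share and expressed relative to the unmutated parent tRNA.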
For CUCUCGGUAGCUAAGUUGGGUUAAGGCGCAAGACUUUAAUUUAUCACUACGAAAUCUUGAGAUCGGGCGUUCGACUCGCCCCCGGGAGAUUUUUUCCUCGAGCAA [C12U U20G], the nonsense suppression worked out at 0.455.

As to CUCUCGGUAGCUAAGUUGGCUUAAGGCGCAAGACUUUAAUUUAUCACUACGAAAUCUUGAGAUCGGGCGUUCGACUCGCCCCCGGGAGAUUUUUUCCUCGAGCAA [C12U U20C], the nonsense suppression was 0.177. Next, CUCUCGGUAGCCCAGUUGGUUUAAGGCGCACGACUUUAAUUUAUCACUACGAAAUCUUGAGAUCGGGCGUUCGACACGCCCCCGGGAGAUUUUUUCCUCGAGCAA [A13C A31C U76A]: ≤ 0.026. The value for CUCUCGGUAGCUAAGUUGGUUUAACGCGCAAGACUUUAAUUUAUCACUACGAAAUCUUGAGAUCGGGCGUUCGACUCGCCCCCGGGAGAUUUUUUCCUCGAGCAA [C12U G25C] was 0.184; that for CUCUCGGUAGCUAAGUUGGUUUAAUGCGCAAGACUUUAAUUUAUCACUACGAAAUCUUGAGAUCGGGCGUUCGACUCGCCCCCGGGAGAUUUUUUCCUCGAGCAA [C12U G25U] was 0.192. Next, CUCUCGGUAGCUAAGUUGGUUUAAAGCGCAAGACUUUAAUUUAUCACUACGAAAUCUUGAGAUCGGGCGUUCGACUCGCCCCCGGGAGAUUUUUUCCUCGAGCAA [C12U G25A]: 1.19; CUCUCGGUAGCUAAGUCGGUUUAAGGCGCAAGACUUUAAUUUAUCACUACGAAAUCUUGAGAUCGGGCGUUCGACUCGCCCCCGGGAGAUUUUUUCCUCGAGCAA [C12U U17C]: 0.212; CUCUCGGUAGCCCAGUUGGUUUAAGGCGCAUGACUUUAAUUUAUCACUACGAAAUCUUGACAUCGGGCGUUCGACUCGCCCCCGGGAGAUUUUUUCCUCGAGCAA [A13C A31U G61C]: ≤ 0.026. As for CUCUCGGUAGCCCAGUUGGUUUAAGGCGCAAGACUUUAAUUUAUCACUACGAAAUCUUGAGAUCGGGCGUUCGACUCGCCCCCGGGAGAUUUUUUCCUCGAGCAA [A13C], the nonsense suppression was found to be 1.13.

In the case of CUCUCGGUAGCUAAGUUGGUUUAAGUCGCAAGACUUUAAUUUAUCACUACGAAAUCUUGAGAUCGGGCGUUCGACUCGCCCCCAGGAGAUUUUUUCCUCGAGCAA [C12U G26U G84A], the nonsense suppression was ≤ 0.026. The value for CUCUCGGUAGCUAAGUUGGUUUAAGGCGCAAGACCUUAAUUUAUCACUACGAAAUCUUGAGAUCGGGCGUUCGACUCGCCCCCGGGAGAUUUUUUCCUCGAGCAA [C12U U35C] was 0.0352; that for CUCUCGGUAGCUAAGUUGGUUUAAGGCGCAAGACUUUAAUUUAUCACUACGAAAUCUUGAGAUCGGGCGUUCGACGCGCCCCCGGGAGAUUUUUUCCUCGAGCAA [C12U U76G] was 0.0906. Next, CUCUCGGUAGCUAAGUUGGUUUAAGGCGCAAGACUUUAAUUUAUCACUACGAAAUCUUGAGAUCGGGCGUUCGACACGCCCCCGGGAGAUUUUUUCCUCGAGCAA [C12U U76A]: 0.244; CUCUCGGUAGCUAAGUUGGUUUAAGGCGCAAGACUUUAAUUUAUCACUACGAAAUCUUGAGAUCGGGCGUUCGACCCGCCCCCGGGAGAUUUUUUCCUCGAGCAA [C12U U76C]: 0.818. The value for CUCUCGGUAGCUAAGUUGGUUUAAGGCGCAAGACUUUAAUUUAUCACUACGAAAUCUUGAGAGCGGGCGUUCGACUCGCCCCCGGGAGAUUUUUUCCUCGAGCAA [C12U U63G] was 0.121; that for CUCUCGGUAGCUAAGUUGGUUUAAGGCGCAAGACUUUAAUUUAUCACUACGAAAUCUUGAGAACGGGCGUUCGACUCGCCCCCGGGAGAUUUUUUCCUCGAGCAA [C12U U63A] was 0.697; that for CUCUCGGUAGCUAAGUUUGUUUAAGGCGCCAGACUUUAAUUUAUCACUACGAAAUCUUGAGAUCGGGCGUUCGACUCGCCCCCAGGAGCUUUUUUCCUCGAGCAA [C12U G18U A30C G84A A89C] was ≤ 0.026. CUCUCGGUAGCCCAGUUGGUUUGAGGCGCAUGACUUUAAUUUAUCACUACGAAAUCUUGAGAUCGGGCGUUCGACUCGCCCCCGGGAGAUUUUUUCCUCGAGCAA [A13C A23G A31U]: the nonsense suppression was ≤ 0.026. Consider CUCUCGGUAGCUAAGUUGGUUUAAGGCGCAAGACUUUAAUUUAUCACUACGAAAUCUUGAGAUCGGGCGUUCGACUCGCCACCGGGAGAUUUUUUCCUCGAGCAA [C12U C81A], for which the nonsense suppression was found to be 0.0405. For CUCUCGGUAGCUAAGUUGGUUUAAGGCGCAAGACUUUAAUUUAUCACUACGAAAGCUUGAGAUCGGGCGGUCGACUCGCCCCUGGGAGAUUUUUUCCUCGAGCAA [C12U U55G U70G C83U], the nonsense suppression is ≤ 0.026. With CUCUCGGUAGCUAAGUUGGUUUAAGGCGCAAGACUUUAAUUUAUCACUACGAAAUCUUGAGAUAGGGCGUUCGACUCGCCCCCGGGAGAUUUUUUCCUCGAGCAA [C12U C64A], the nonsense suppression was ≤ 0.026.

Take CUCUCGGUAGCUAAGUUGGUUUAAGGCGCAAGACUUUAAUUUAUCACUACGAAAUCUUGAGAUUGGGCGUUCGACUCGCCCCCGGGAGAUUUUUUCCUCGAGCAA [C12U C64U]: the nonsense suppression was ≤ 0.026. Turning to CUCUCGGUAGCUAAGUUGGUUUAAGGCGCAAGACUUUAAUUUAUCACUACGAAAUCUUGAGAUCGGGCGUUCGACUCGCCCCCUGGAGAUUUUUUCCUCGAGCAA [C12U G84U], the nonsense suppression was determined as 0.117. Regarding CUCUCGGUAGCUAAGUUGGUUUAAAGCGCAAGACUUUAAUUUAUCACUACGAAAUCUUGAGAUCGGGCGUUCGGCUCGCCCCCGGGAGAUUUUUUCCUCGAGCAA [C12U G25A A74G], the nonsense suppression was ≤ 0.026. The value for CUCUCGGUAGCUAAGUUGGUUUAAGGCGCAAGACUUUAAUUUAUCACUACGAAAUCUUGAGAUCGGGCGUUCGACUCGCCCCCGCGAGAUUUUUUCCUCGAGCAA [C12U G85C] was 0.111; that for CUCUCGGUAGCUAAGUUGGUUUAAGGCGCAAGACUUUAAUUUAUCACUACGAAAUCUUGAGAUCGGGCGUUCGACUCGCCCCCGUGAGAUUUUUUCCUCGAGCAA [C12U G85U] was 0.0919; that for CUCUCGGUAGCUAAGUUGGUUUAAGGCGCAAGACUUUAAUUUAUCACUACGAAAUCUUGAGAUCGGGCGUUCGACUCUCCCCCGGGAGAUUUUUUCCUCGAGCAA [C12U G78U] was 0.0326.

The values above are taken from the RNAGym collection of RNA variant scans (doi:10.1101/gad.245936.114).
